Bioassay records deposited in PubChem BioAssay by several laboratories.
The full list was thinned out, with hits kept by preference.
UPR XBP1 act – adaptive UPR (XBP1) activation; CHO-XBP1 luciferase reporter, IRE1-XBP1 UPR activation, luminescence; percent of tunicamycin response, DMSO as zero; activation, % at 20 µM; 330,000 compounds, 0.33% hits; AID 463104;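 active = versus positive control, 20 µM dose yields 30% or more activation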;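 also: 100% = tunicamycin at 10 µg/mL and 0% = DMSO only wells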
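Assay system: CHO-XBP1 luciferase reporter cells; Schedule: 6 h treatment, 37 °C; Detection: glow luminescence from Steady-Glo reagent; Benchmarks: high control tunicamycin 10 µg/mL final, low control DMSO vehicle only.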
CHOP inh – inhibitors of CHOP induction in ER stress response; CHO-K1 CHOP-promoter luciferase, tunicamycin-induced, 15-18 h; inhibition, % at 10 µM; 220,000 compounds, 3.8% hits; AID 2732;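 active = compounds that reduced the stress-induced luciferase reporter signal by more than about 70% of percent inhibition, limit read from the data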;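 also: 0% = tunicamycin plus vehicle and 100% = wells without tunicamycin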
Dynein transport – blocks dynein driven cargo transport along microtubules; 3617.4 mouse cells, GR-EGFP nuclear translocation imaging; test concentration mostly 20 µM; stimulated with dexamethasone, 1 µM; active compounds read low; z-score, hits read low; 220,000 compounds, 0.47% hits;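 active = plate z-score of nuclear minus cytoplasmic receptor signal below a set negative limit, without overly bright fluorescence or cell loss, cut at about -3.5 in these data, passing the limit was not always enough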;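 also: z-score of nuclear minus cytoplasmic ring GR-EGFP intensity difference per well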
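medium = tetracycline-free induction medium containing charcoal-stripped FBS | also added = 1.0 µM final dexamethasone stimulus | schedule = 48 h induction, 1 h compound, 30 min dex at 37 °C | technique = fixed, Hoechst-stained cells imaged at 10x for EGFP | measure = GR-EGFP nuclear translocation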
Lmaj promast – reduces viability of Leishmania major promastigotes. 200,000 compounds, 9% hits. inhibition, % at 10 µM. resazurin fluorescence viability; in the data active = inhibition above about 50%;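 also: promastigotes grown with compound for 44 hours at 28 °C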
T cruzi repl – blocks replication of Trypanosoma cruzi. T. cruzi beta-gal in NIH3T3, luminescence, 90 h. inhibition, % (test concentration not listed). 300,000 compounds, 1.4% hits. AID 1885;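 active = mean inhibition across valid replicates above about 55%, limit read from the data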;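 also: signal also drops with host cell toxicity which is not excluded here; 0% = plate median of DMSO wells and 100% = zero luminescence signal; higher percent means less beta-gal luminescence so fewer parasites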
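System: Mouse NIH/3T3 fibroblasts infected with β-gal-expressing T. cruzi Tulahuen C4 | Quantity: NIH/3T3 cells, 5,000 per well | Reagent: 5000 reporter trypomastigotes per well | Dosing: Compound pinned at 50 nL/well, DMSO | Schedule: 3 h host attachment, then at least 90 h co-culture | Detection: GalScreen luminescence, 60 min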
CHOP UPR activ – activators of apoptotic arm of unfolded protein response (CHOP) | 330,000 compounds, 0.34% hits | activation, % at 10 µM | CHO-CHOP luciferase reporter, UPR activation, luminescence; percent of tunicamycin response over DMSO baseline;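 active = at 10 µM dose, activation of 40% or more, normalized to positive control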;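 also: 100% = tunicamycin at 10 µg/mL and 0% = DMSO alone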
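Test system: CHO-CHOP cells, stable luciferase reporter of PERK-eIF2a-CHOP signalling | Quantity: 500 CHO-CHOP cells per well | Buffer or medium: F12 plus 10% serum | Compound dosing: 10 µM single point, 0.5% DMSO | Schedule: 6 h compound treatment, 37 °C | Signal: Luciferase luminescence | Control set: Tunicamycin high control, DMSO low control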
* = called active by the depositor; · = no result given.

SMILES | UPR XBP1 act | CHOP inh | Dynein transport | Lmaj promast | T cruzi repl | CHOP UPR activ
Cc1cc(OCCN2CC(C)OC(C)C2)ccc1[N+](=O)[O-] (configuration not stated) | 0 | -13 | 0.052 | 76* | 8 | 2
OC(CNCc1ccc(-c2ccccc2)cc1)c1ccccc1 (configuration not stated) | -1 | 38 | -0.23 | 99* | 30 | -1
O=C(NC(=S)Nc1ccccc1)c1cncc(C#Cc2ccccc2)c1 | 0 | -4 | -0.4 | · | -18 | 0
CC1CCCC2(C1)NC(=S)N(c1ccccc1)N2 (configuration not stated) | 0 | -31 | 0.15 | 84* | -7 | -1
C/C(=N\NC(=O)COc1ccc(C(C)(C)C)cc1)c1ccc(-n2ccnc2)cc1 | 0 | 95* | 0.7 | 52* | 13 | 4
O=C(Nc1ccc(O)cc1)/C(=C\c1cccs1)NC(=O)c1ccccc1 | -3 | 25 | -0.058 | -4 | -11 | 0
COc1cc(CN2CC(=O)N(c3ccc(C)c(C)c3)C2=S)cc(OC)c1OC | -2 | 40 | 0.82 | 94* | 5 | 3
C/C(=N/NC(=O)c1cccs1)c1ccc(NC(=O)COc2ccc(Cl)cc2Cl)cc1 | 9 | 59 | -0.78 | -3 | 2 | 16
Cc1cc(NCC2CCCO2)n2c(nc3ccccc32)c1C#N (configuration not stated) | -1 | -17 | -0.25 | 13 | 8 | 0
N#CC1=C(N)NC(SCC(=O)Nc2ccc(Br)cc2)=C(C#N)C12CCCCC2 | -3 | 73* | -0.42 | 84* | 28 | 1
Clc1cc(Br)ccc1OCCN1CCOCC1 | 2 | 21 | -0.32 | 93* | -13 | 1
CCn1cc([N+](=O)[O-])c(C(=O)N2N=C(c3ccc4ccccc4c3)CC2c2cc(Br)ccc2O)n1 (configuration not stated) | 4 | 27 | 1.6 | 100* | 56* | 3
CC(C)n1nc(C(=O)OCC(=O)c2c[nH]c3ccccc23)c2ccccc2c1=O | 4 | 81* | 0.44 | 25 | 10 | 1
O=C(COC(=O)c1cc(Cl)ccc1O)Nc1cc(C(F)(F)F)ccc1N1CCOCC1 | 0 | · | · | · | · | -1
CCCCNC(=O)N1CCCC(C(=O)c2cc(C)c(OC)c(C)c2)C1 (configuration not stated) | -4 | · | · | · | 1 | -1
COC(=O)c1cccc(-n2nnnc2SCC(=O)Nc2nc3c(s2)CCCC3)c1 | -5 | 88* | 1.1 | 26 | 10 | -3
COc1ccccc1C(=O)Nc1cccc2cccnc12 | 0 | · | · | · | -5 | 0
CC(OC(=O)CCCN=C1NS(=O)(=O)c2ccccc21)C(=O)NC1CCCCC1C (configuration not stated) | -5 | · | · | · | -7 | -1
O=C(Nc1ccc([N+](=O)[O-])cc1)N1CCN(C(=O)C2CCCO2)CC1 (configuration not stated) | -2 | · | · | · | -13 | 4
CCNc1nc(SCCOc2ccc(C)cc2)nc(N(C)C)n1 | 2 | 53 | -0.19 | -1 | 20 | -1
CNc1snc(C)c1C(=O)OCC(=O)NCc1ccccc1OC | -1 | · | · | · | · | 2
Cc1nc(SCc2ccccc2)c([N+](=O)[O-])[nH]1 | -3 | -10 | 0.77 | 54* | -9 | -1
CCOC(=O)C1CCN(Cc2ccc(N(C)C)cc2)CC1 | -1 | 1 | -0.74 | 44 | · | -2
C=CCN1C(=O)/C(=C2/Sc3ccccc3N2CC)SC1=S | 10 | · | · | · | 15 | 8
O=C(Cn1cnc2ccccc2c1=O)c1cccs1 | -1 | 28 | 1.2 | -3 | 0 | -1
SMILES | UPR XBP1 act | CHOP inh | Dynein transport | Lmaj promast | T cruzi repl | CHOP UPR activ
COC(C(=O)N1CCC(CCC(=O)Nc2ccccc2)CC1)c1ccccc1 (configuration not stated) | 0 | · | · | · | 6 | 4
O=C1CN(C(=O)CNC(=O)c2ccc(Cl)cc2Cl)CCN1 | 2 | · | · | · | -10 | 1
O=C(c1ccc(NC2=NC3CS(=O)(=O)CC3S2)cc1)N1CCN(c2ccc([N+](=O)[O-])cc2)CC1 (configuration not stated) | -3 | · | · | · | 19 | -1
Clc1ccc(OCc2nnc(SCc3nc4ccccc4[nH]3)n2Cc2ccco2)cc1 | -1 | 81* | 0.11 | 9 | 23 | 4
COc1cccc(C(c2nnnn2Cc2ccccc2)N2CCN(C3CCCC3)CC2)c1OC (configuration not stated) | -5 | 26 | 1 | 98* | 26 | 1
OC(COc1ccccc1)CN1CCOCC1 (configuration not stated) | 0 | -6 | -0.5 | -1 | -14 | -2
Cn1cnnc1Sc1ccc(/C=C/C(=O)c2ccc(O)cc2)cc1[N+](=O)[O-] | 5 | -2 | -0.28 | 100* | -31 | 11
O=C(/C=C/c1ccco1)Nc1nc(-c2ccccn2)cs1 | -1 | -112 | -1 | 100* | 60* | 4
O=C(NC(c1ccccc1)c1ccccc1)c1ccc(CO)cc1 | 1 | · | · | · | -1 | 4
Cc1cc(C)n(CC(=O)N2c3ccccc3Sc3ccccc32)n1 | -3 | -4 | -0.55 | 61* | 14 | -2
O=C(CSc1nnc(-c2ccc(F)cc2)o1)Nc1ccc(S(=O)(=O)N2CCCC2)cc1 | 0 | 4 | 0.2 | -3 | 12 | 0
O=C1/C(=C/c2ccccc2)NC(=S)N1C(c1ccccc1)c1ccccc1 | -1 | 89* | -0.43 | 2 | 10 | -2
COC(=O)c1cc(Cl)c(NC(=O)c2ccc(C(C)(C)C)cc2)cc1OC | -2 | 89* | 0.17 | 4 | 14 | 1
COc1cccc(C(=O)Nc2ccc(Cl)c(C(F)(F)F)c2)c1 | 3 | 71* | 0.42 | 14 | 18 | 2
O=C(c1ccc(Cl)cc1[N+](=O)[O-])N(Cc1ccccc1)Cc1ccccc1 | 0 | 73* | 0.13 | 10 | 27 | -1
CCOC(=O)N1CCC(N2CCCC(C(=O)c3cc(C)c(OC)c(C)c3)C2)CC1 (configuration not stated) | -2 | 12 | -1.2 | 93* | 47 | 2
COc1ccccc1-c1cc2nc(C)c(CCC(=O)NC(C)CCc3ccco3)c(C)n2n1 (configuration not stated) | -2 | 45 | -0.24 | 98* | 36 | 0
OC(COc1ccc2ccccc2c1Cl)CN1CCOCC1 (configuration not stated) | 0 | 48 | -1.1 | 92* | -11 | 5
